Test results published in article PMC8640676 (Journal of Pesticide Science, 2021).

Experiments:
[1] = molecular target: T1, protoporphyrinogen oxidase (PPO) (Mus musculus, UniProt P51175); assay: PPO-inhibition assay, mouse liver mitochondrial fraction; format: biochemical
T1 sequence (P51175 1-477): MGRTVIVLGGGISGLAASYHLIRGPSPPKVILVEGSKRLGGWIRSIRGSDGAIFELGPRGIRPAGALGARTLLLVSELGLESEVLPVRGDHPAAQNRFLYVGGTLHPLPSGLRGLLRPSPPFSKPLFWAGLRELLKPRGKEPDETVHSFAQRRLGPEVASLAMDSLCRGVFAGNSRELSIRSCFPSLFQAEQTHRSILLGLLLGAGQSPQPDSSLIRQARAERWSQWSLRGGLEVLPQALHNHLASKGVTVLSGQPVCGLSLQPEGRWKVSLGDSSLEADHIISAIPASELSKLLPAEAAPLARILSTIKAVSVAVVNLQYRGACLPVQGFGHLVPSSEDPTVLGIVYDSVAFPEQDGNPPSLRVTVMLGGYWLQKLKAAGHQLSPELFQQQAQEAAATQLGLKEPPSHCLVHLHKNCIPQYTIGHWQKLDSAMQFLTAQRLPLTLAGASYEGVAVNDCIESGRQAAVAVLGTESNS
Procedure, shortened: (§1)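 Liver mitochondria came from pooled SD rats and humans, or were freshly kit-isolated from Crl:CD1 mice and TOYO beagles. They were used at 0.2 mg protein/mL in 100 mM Tris-HCl pH 7.5 with 0.1% Triton-X, 1 mM EDTA and 40 mM ascorbate, preincubated 10 min at 37°C, then given 0.5 µM protoporphyrinogen IX. PPIX fluorescence (ex 410/em 630 nm) was read for 60 min at 37°C. Heat-killed mitochondria gave the background, and IC50 came from 4-parameter fits over 3 runs.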

[2] = Toxicokinetics in plasma, dog 90-day study; format: in vivo; conditions: for Cmax: beagle, dog, plasma, po
[3] = tested on: cryopreserved primary hepatocytes of humans; assay: Hepatocyte uptake assay; format: in vitro ADME; conditions: human hepatocytes (both genders), 5 µM, 37°C minus 4°C
[4] = tested on: cryopreserved primary hepatocytes of SD rats; assay: Hepatocyte uptake assay; format: in vitro ADME, rat; conditions: rats vs humans
[5] = In vitro metabolism study in liver microsomes; format: in vitro ADME; conditions: rat liver microsomes, [14C]epyrifenacil 10 µM
[6] = Toxicokinetics in plasma, rat 90-day study; format: in vivo; conditions: for AUC(0-t) / Cmax: rat, plasma, po
[7] = In vitro metabolism study in liver microsomes; format: in vitro ADME; conditions: human liver microsomes, [14C]epyrifenacil 10 µM
[8] = In vitro metabolism study in liver microsomes; format: in vitro ADME; conditions: mouse liver microsomes, [14C]epyrifenacil 10 µM
[9] = molecular target: T2, protoporphyrinogen oxidase (PPO) (Rattus norvegicus, UniProt D3ZVN7); assay: PPO-inhibition assay, rat liver mitochondrial fraction; format: biochemical
T2 sequence (D3ZVN7 1-488): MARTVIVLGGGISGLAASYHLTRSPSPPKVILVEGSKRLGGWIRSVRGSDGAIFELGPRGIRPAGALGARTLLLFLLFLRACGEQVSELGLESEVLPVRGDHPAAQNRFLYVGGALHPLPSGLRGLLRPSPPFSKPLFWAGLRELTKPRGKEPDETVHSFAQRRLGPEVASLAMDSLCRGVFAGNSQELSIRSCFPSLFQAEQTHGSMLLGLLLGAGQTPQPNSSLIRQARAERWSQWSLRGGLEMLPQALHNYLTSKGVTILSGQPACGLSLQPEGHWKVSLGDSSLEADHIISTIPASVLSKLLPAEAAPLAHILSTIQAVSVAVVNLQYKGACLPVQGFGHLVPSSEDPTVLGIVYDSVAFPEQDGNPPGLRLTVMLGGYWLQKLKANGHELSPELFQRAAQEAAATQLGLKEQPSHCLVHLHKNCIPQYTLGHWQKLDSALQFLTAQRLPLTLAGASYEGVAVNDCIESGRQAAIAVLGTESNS
Procedure, shortened: as §1

[10] = molecular target: T3, protoporphyrinogen oxidase (PPO) (Homo sapiens, UniProt P50336); assay: PPO-inhibition assay, human liver mitochondrial fraction; format: biochemical
T3 sequence (P50336 1-477): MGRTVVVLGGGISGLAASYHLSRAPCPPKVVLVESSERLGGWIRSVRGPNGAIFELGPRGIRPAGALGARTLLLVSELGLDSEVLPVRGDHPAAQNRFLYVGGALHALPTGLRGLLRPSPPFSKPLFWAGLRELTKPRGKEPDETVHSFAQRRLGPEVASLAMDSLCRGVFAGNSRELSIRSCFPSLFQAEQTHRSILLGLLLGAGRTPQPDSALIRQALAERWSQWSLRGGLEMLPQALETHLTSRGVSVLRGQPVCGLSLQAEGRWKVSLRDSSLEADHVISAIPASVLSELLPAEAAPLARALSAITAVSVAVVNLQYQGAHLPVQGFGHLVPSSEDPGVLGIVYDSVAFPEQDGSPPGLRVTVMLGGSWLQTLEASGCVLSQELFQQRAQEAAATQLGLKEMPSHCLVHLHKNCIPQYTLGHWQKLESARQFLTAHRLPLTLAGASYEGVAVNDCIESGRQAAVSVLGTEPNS
Procedure, shortened: as §1

[11] = Toxicokinetics in plasma, mouse 90-day study; format: in vivo; conditions: mouse, plasma, po
[12] = female, Crl:CD(SD), 19 mg/kg bw/day
[13] = male, Crl:CD(SD), 3 mg/kg bw/day
[14] = female, Crl:CD1(ICR), 4.1 mg/kg bw/day

Cn1c(C(F)(F)F)cc(=O)n(-c2cc(Oc3cccnc3OCC(=O)O)c(Cl)cc2F)c1=O [S-3100-CA, (3-{2-chloro-4-fluoro-5-[1,2,3,6-tetrahydro-3-methyl-2,6-dioxo-4-(trifluoromethyl)pyrimidin-1-yl]phenoxy}pyridin-2-yloxy)acetic acid]
IC50 [1]: 0.9 ± 0.3 nM
AUC0–24 of S-3100-CA at NOAEL, fold change vs. corresponding mouse value ([2]; female dogs vs female mice): 23 fold
Cmax of S-3100-CA at NOAEL, fold change vs. corresponding mouse value ([2]; female dogs vs female mice): 42 fold
Cmax ([2]; female, 300 mg/kg bw/day): 5650 ng/mL
Cmax ([2]; female, 300 mg/kg/day): 5650 ng/mL
Cmax of S-3100-CA at NOAEL, fold change vs. corresponding mouse value ([2]; male dogs vs male mice): 74 fold
Cmax ([2]; male, 100 mg/kg bw/day): 947 ng/mL
Cmax ([2]; male, 100 mg/kg/day): 947 ng/mL
Active uptake rate into hepatocytes [3]: 3.83 µL/10^6 cells/min
Hepatocyte uptake, times greater in rats than in humans [4]: 2 times
S-3100-CA detected as major metabolite, share of the applied radioactivity [5]: no less than 80%
AUC0–24 of S-3100-CA at NOAEL, fold change vs. corresponding mouse value ([6]; female rats vs female mice): 2.2 fold
Cmax of S-3100-CA at NOAEL, fold change vs. corresponding mouse value ([6]; female rats vs female mice): 2.0 fold
AUC(0-t) [6, 12]: 5020 ng·h/mL
Cmax [6, 12]: 266 ng/mL
AUC(0-t) ([6]; female, Crl:CD(SD), 50 ppm): 879 ng·h/mL
Cmax ([6]; female, 50 ppm in diet): 46.5 ng/mL
AUC(0-t) ([6]; female, 300 ppm in diet): 5020 ng·h/mL
Cmax ([6]; female, 300 ppm in diet): 266 ng/mL
AUC(0-t) ([6]; female, 800 ppm in diet): 13200 ng·h/mL
Cmax ([6]; female, 800 ppm in diet): 756 ng/mL
Cmax of S-3100-CA at NOAEL, fold change vs. corresponding mouse value ([6]; male rats vs male mice): 1.6 fold
AUC(0-t) [6, 13]: 467 ng·h/mL
Cmax [6, 13]: 20.7 ng/mL
AUC(0-t) ([6]; male, Crl:CD(SD), 50 ppm): 467 ng·h/mL
Cmax ([6]; male, Crl:CD(SD), 50 ppm): 20.7 ng/mL
AUC(0-t) ([6]; male, 300 ppm in diet): 4010 ng·h/mL
Cmax ([6]; male, 300 ppm in diet): 248 ng/mL
S-3100-CA detected as major metabolite, share of the applied radioactivity [7]: no less than 80%
S-3100-CA detected as major metabolite, share of the applied radioactivity [8]: no less than 80%
IC50 [9]: 1.5 ± 0.36 nM
IC50 [10]: 12.5 ± 2.08 nM
AUC(0-t) [11, 14]: 2240 ng·h/mL
Cmax [11, 14]: 135 ng/mL
AUC(0-t) ([11]; female, 5 ppm in diet): 403 ng·h/mL
Cmax ([11]; female, 5 ppm in diet): 22.7 ng/mL
AUC(0-t) ([11]; female, 25 ppm in diet): 2240 ng·h/mL
Cmax ([11]; female, 25 ppm in diet): 135 ng/mL
AUC(0-t) ([11]; female, 100 ppm in diet): 14800 ng·h/mL
Cmax ([11]; female, 100 ppm in diet): 860 ng/mL
Cmax ([11]; male, Crl:CD1(ICR), 0.7 mg/kg bw/day): 12.8 ng/mL
Cmax ([11]; male, 5 ppm in diet): 12.8 ng/mL
AUC(0-t) ([11]; male, 25 ppm in diet): 4580 ng·h/mL
Cmax ([11]; male, 25 ppm in diet): 64.9 ng/mL
AUC(0-t) ([11]; male, 100 ppm in diet): 10100 ng·h/mL
Cmax ([11]; male, 100 ppm in diet): 550 ng/mL
